Test results as given in ChEMBL document CHEMBL3352206, “Discovery of substituted 4-aminoquinazolines as selective Toll-like receptor 4 ligands” (Bioorg Med Chem Lett, 2014).
Calls of active or inactive are those of the source. The rule behind the calls is not given here.

Tests used:
[1] = molecular target: Toll-like receptor 4 (Homo sapiens) (UniProt O00206); assay: Activation of human TLR4 fransfectoma in HEK Blue cells at 0.5 uM relative to LPS; type: cell-based; conditions: HEK293
Method in brief: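 hTLR4 HEK Blue transfectoma cells incubated with compound at 0.5 μM for 20–22 h; SEAP read by QuantiBlue OD630. Values normalized to LPS (100 ng/mL) positive control set at 100.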

HepG2 = assay: Cytotoxicity against human HepG2 cells at 10 uM by MTT assay; type: functional
Method in brief: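 HepG2 viability by MTT at 10 μM compound; OD570–650 normalized to vehicle-treated cells in the same experiment.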

PBMC [2] = assay: Induction of IL-8 level in human PBMC at 0.5 uM by ELISA relative to LPS; type: functional
Method in brief: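 Primary human PBMC stimulated overnight with compound at 0.5 μM; IL-8 in supernatant by ELISA, normalized to LPS (100 ng/mL) set at 100.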

[3] = molecular target: T1, Toll-like receptor 4/MD-2 (Homo sapiens) (UniProt O00206+Q9Y6Y9); assay: Activation of human TLR4/MD2 complex expressed in HEK293 Blue cells coexpressing CD14 assessed as SEAP secretion at 10 uM after 20 to 24 hrs by SEAPorter assay; type: cell-based
BMDC [4] = assay: Induction of CD86 expression in TLR4-deficient CD11c+ population of mouse BMDC; type: functional
Method in brief: (§1)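 BMDC from wild-type or Tlr4−/− mice treated with compound or vehicle (0.5% DMSO); stained for CD11c plus CD40, CD80 or CD86. Marker expression assessed by flow cytometry on gated CD11c+ cells.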

[5] = Cytotoxicity against mouse BMDC at 10 uM after 18 hrs incubation by MTT assay
Method in brief: (§2)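 Human PBMC or mouse BMDC incubated 18 h with compound at 10 μM; viability by MTT assay, reported as percent.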

PBMC [6] = assay: Cytotoxicity against human PBMC at 10 uM after 18 hrs incubation by MTT assay; type: cell-based; method in brief: as §2
[7] = molecular target: Toll-like receptor 4/MD-2/CD14 (Mus musculus) (UniProt Q9QUK6+Q9JHF9+P10810); assay: Activation of mouse TLR4/MD2 complex in mouse RAW264.7 cells assessed as induction of NFkappaB activation incubated for 18 hrs
BMDC [8] = assay: Induction of CD80 expression in wild type CD11c+ population of mouse BMDC; type: functional; method in brief: as §1
PBMC [9] = assay: Induction of IL-8 expression in human PBMC by ELISA in presence of polymyxin B; type: functional, cell-based
Method in brief: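 Human PBMC incubated overnight with compound, alone or with polymyxin B (10 μg/mL); IL-8 in supernatant by ELISA. Mean ± SEM of triplicates, two independent experiments.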

PBMC [10] = assay: Induction of IL-8 level in human PBMC at < 1 uM by ELISA; type: functional, cell-based
Method in brief: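 Mouse BMDC or human PBMC stimulated overnight with graded compound concentrations; IL-6 (mouse) or IL-8 (human) in supernatant by ELISA. Mean ± SEM of triplicates, two independent experiments.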

L929 = assay: Induction of type 1 IFN release in mouse L929-ISRE cells assessed as luciferase release at 10 uM; type: functional, cell-based
Method in brief: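 Human PBMC incubated overnight with compound (10 μM), LPS (10 ng/mL) or vehicle; type I IFN in supernatant quantified as luciferase release from L929-ISRE reporter cells. Mean ± SEM of triplicates.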

BMDC [11] = assay: Induction of CD80 expression in TLR4-deficient CD11c+ population of mouse BMDC; type: functional; method in brief: as §1
PBMC [12] = assay: Induction of CD83 expression in CD11c+ HLA-DR+ population of human PBMC; type: functional, cell-based
Method in brief: (§3)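 Human PBMC incubated overnight with compound at 5 μM; CD80 and CD83 measured by flow cytometry on gated CD11c+HLA-DR+ cells. Two independent experiments.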

[13] = molecular target: T1, Toll-like receptor 4/MD-2 (Homo sapiens); assay: Activation of human TLR4/MD2 complex in human THP1 cells assessed as induction of NFkappaB activation incubated for 18 hrs; type: cell-based; conditions: THP-1
Method in brief: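 CellSensor THP-1 or RAW264.7 cells carrying an NF-κB-driven FRET β-lactamase reporter; graded compound concentrations for 18 h. NF-κB activation normalized to LPS (5 ng/mL) and expressed as percent activation.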

PBMC [14] = assay: Induction of CD80 expression in CD11c+ HLA-DR+ population of human PBMC; type: functional, cell-based; method in brief: as §3
[15] = molecular target: T1, Toll-like receptor 4/MD-2 (Homo sapiens); assay: Activation of human TLR4/MD2 complex expressed in HEK293 Blue cells assessed as SEAP secretion at 10 uM after 20 to 24 hrs by SEAPorter assay
[16] = molecular target: T1, Toll-like receptor 4/MD-2 (Homo sapiens); assay: Activation of human TLR4/MD2 complex expressed in HEK293 Blue cells coexpressing CD14 assessed as SEAP secretion at 10 uM after 20 to 24 hrs by SEAPorter assay in presence of Rhodobacter sphaeroides LPS; type: cell-based
Method in brief: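 hTLR4/MD-2/CD14 transfectoma cells given 10 μM compound or 10 ng/mL LPS, with or without the TLR4 antagonist LPS-RS (Rhodobacter sphaeroides LPS; 12, 111, 1000 ng/mL). TLR4/NF-κB activation read as SEAP in supernatant. One-way ANOVA with Dunnett's test versus vehicle.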

BMDC [17] = assay: Induction of CD40 expression in wild type CD11c+ population of mouse BMDC; type: functional; method in brief: as §1
BMDC [18] = assay: Induction of IL-6 production in TLR4-deficient mouse BMDC at 10 uM by ELISA; type: functional
Method in brief: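 BMDC from wild-type and TLR4-deficient mice stimulated with compound at 10 μM; IL-6 in culture supernatant by ELISA.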

[19] = molecular target: Toll-like receptor 4 (Homo sapiens) (UniProt O00206); assay: Activation of human TLR4 complex expressed in MD2-deficient HEK293 Blue cells coexpressing CD14 assessed as SEAP secretion at 10 uM after 20 to 24 hrs by SEAPorter assay; type: cell-based
BMDC [20] = assay: Induction of CD40 expression in TLR4-deficient CD11c+ population of mouse BMDC; type: functional; method in brief: as §1
BMDC [21] = assay: Induction of CD86 expression in wild type CD11c+ population of mouse BMDC; type: functional; method in brief: as §1

Toll-like receptor 4 (Homo sapiens), sequence (O00206 whole entry): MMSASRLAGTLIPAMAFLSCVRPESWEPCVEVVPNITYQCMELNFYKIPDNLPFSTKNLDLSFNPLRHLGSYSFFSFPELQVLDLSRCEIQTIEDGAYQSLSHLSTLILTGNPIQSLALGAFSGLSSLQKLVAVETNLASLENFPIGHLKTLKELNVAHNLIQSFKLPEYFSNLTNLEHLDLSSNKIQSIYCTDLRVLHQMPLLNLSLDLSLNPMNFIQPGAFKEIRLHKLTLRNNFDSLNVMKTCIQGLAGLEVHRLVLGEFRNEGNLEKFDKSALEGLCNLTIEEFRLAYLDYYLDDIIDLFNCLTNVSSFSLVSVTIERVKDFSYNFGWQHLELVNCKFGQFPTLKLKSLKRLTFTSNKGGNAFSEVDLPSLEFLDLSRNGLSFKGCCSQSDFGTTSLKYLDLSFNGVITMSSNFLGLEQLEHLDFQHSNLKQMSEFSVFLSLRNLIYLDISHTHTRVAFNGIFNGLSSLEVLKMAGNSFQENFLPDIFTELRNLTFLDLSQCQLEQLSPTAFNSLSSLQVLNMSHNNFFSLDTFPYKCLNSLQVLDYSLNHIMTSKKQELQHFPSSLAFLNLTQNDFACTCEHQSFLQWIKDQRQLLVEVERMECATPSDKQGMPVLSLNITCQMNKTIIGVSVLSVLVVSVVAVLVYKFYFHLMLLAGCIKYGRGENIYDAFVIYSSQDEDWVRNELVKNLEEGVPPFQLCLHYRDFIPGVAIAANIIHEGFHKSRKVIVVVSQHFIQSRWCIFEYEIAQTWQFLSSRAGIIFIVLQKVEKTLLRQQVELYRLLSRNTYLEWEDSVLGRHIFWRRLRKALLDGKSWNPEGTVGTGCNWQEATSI

Compound	Activity [1] [%]	Activity (HepG2) [%]	Activity (PBMC [2]) [%]	further results
CCOC(=O)c1nc(Nc2cc(Oc3ccccc3Br)cc([N+](=O)[O-])c2)c2ccccc2n1	79	90.8		
CC(C)OC(=O)c1nc(Nc2cc(Oc3ccccc3Br)cc([N+](=O)[O-])c2)c2ccccc2n1	67.8	106.5		
NC(=O)c1nc(Nc2cc(Oc3ccccc3)cc([N+](=O)[O-])c2)c2ccccc2n1	0	78.4	0.3	
O=C(O)c1nc(Nc2cc(Oc3ccccc3)cc([N+](=O)[O-])c2)c2ccccc2n1	0.6	84.5	0.5	
CCOC(=O)c1nc(Nc2cc(Oc3ccccc3)cc([N+](=O)[O-])c2)c2ccccc2n1	49.1	93.5		Activity [3]: Active; Activity (BMDC [4]): inactive; Activity [5]: 117%; Activity (PBMC [6]): 112%; Activity [7]: Active; Activity (BMDC [8]): Active; Activity (PBMC [9]): Active; Activity (PBMC [10]): Active; Activity (L929): Active; Activity (BMDC [11]): inactive; Activity (PBMC [12]): Active; Activity [13]: Active; Activity (PBMC [14]): Active; Activity [15]: inactive; Activity [16]: inactive; Activity (BMDC [17]): Active; Activity (BMDC [18]): inactive; Activity [19]: inactive; Activity (BMDC [20]): inactive; Activity (BMDC [21]): Active
CCOC(=O)c1nc(Nc2cc(Oc3ccccc3CC)cc([N+](=O)[O-])c2)c2ccccc2n1	4.2	98.9	3.2	
CCOC(=O)c1nc(Nc2cc(Oc3ccccc3Cl)cc([N+](=O)[O-])c2)c2ccccc2n1	73.9	107.4		
CCOC(=O)c1nc(Nc2cc(Oc3ccc(C)cc3)cc([N+](=O)[O-])c2)c2ccccc2n1	0.5	108.8	0.4	
CC(C)OC(=O)c1nc(Nc2cc(Oc3ccccc3)cc([N+](=O)[O-])c2)c2ccccc2n1	7.4	65.6	2.1	
CCOC(=O)c1nc(Nc2cc(Oc3ccccc3C)cc([N+](=O)[O-])c2)c2ccccc2n1	45.5	96.7		
CCOC(=O)c1nc(Nc2cc(N)cc(Oc3ccccc3)c2)c2ccccc2n1	0.6	106.1	0.3	
CCNC(=O)c1nc(Nc2cc(Oc3ccccc3)cc([N+](=O)[O-])c2)c2ccccc2n1	2.2	107.4	1.5	
CC(C)CCOC(=O)c1nc(Nc2cc(Oc3ccccc3)cc([N+](=O)[O-])c2)c2ccccc2n1	8.4	63.4	2.2	
CCOC(=O)c1nc(Nc2cc(Oc3c(C)cccc3C)cc([N+](=O)[O-])c2)c2ccccc2n1	0.6	106.3	0	
COC(=O)c1nc(Nc2cc(Oc3ccccc3)cc([N+](=O)[O-])c2)c2ccccc2n1	0.4	116.4	0.2	
CCOC(=O)c1nc(Nc2cc(Oc3ccc4ccccc4c3)cc([N+](=O)[O-])c2)c2ccccc2n1	0.8	111.4	0	
CCOC(=O)c1nc(Nc2cc(Oc3ccccc3I)cc([N+](=O)[O-])c2)c2ccccc2n1	65.5	93.8		
CCOC(=O)c1nc(Nc2cc(Oc3cccc(C)c3)cc([N+](=O)[O-])c2)c2ccccc2n1	14.5	109.9	5.8	
Nc1cc(Nc2nc(C(=O)O)nc3ccccc23)cc(Oc2ccccc2)c1	1.1	105	0.3	
O=C(O)c1nc(Nc2cc(Oc3ccccc3Br)cc([N+](=O)[O-])c2)c2ccccc2n1	1.6	96.3	0	
CCOC(=O)c1nc(Nc2cc(Oc3ccccc3C(F)(F)F)cc([N+](=O)[O-])c2)c2ccccc2n1	58.7	67.1		
